Experimental data published in ChEMBL document CHEMBL2150901, “Synthesis and biological activity of tricyclic cycloalkylimidazo-, pyrimido- and diazepinopurinediones” (Eur J Med Chem, 2011).
Calls of active or inactive are those of the source. The rule behind the calls is not given here.

Assays:
Mus musculus [1] = assay: Neurotoxicity in F1 albino mouse assessed as minimal motor impairment at 300 mg/kg, ip after 0.5 hrs by rotorod test; assay type: toxicity, organism-based; set-up: dose 300 mg/kg, route intraperitoneal; conditions: in vivo
Summary of the method: (§1)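 Male albino F-1 mice (18–25 g), groups of 1–5 (rotorod 2–8). Compound given ip as a suspension in 0.5% methylcellulose at 30, 100 and 300 mg/kg. Seizures by maximal electroshock or subcutaneous pentylenetetrazole; neurotoxicity by rotorod. Read at 0.5 and 4 h, with some at 0.25, 1 and 2 h. Value is the minimum active dose, with protected (or toxic)/tested animals.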

CHO [2] = assay: Selectivity ratio of Ki for human recombinant adenosine A2A receptor expressed in CHO cells to Ki for adenosine A2A receptor in rat brain striatal membrane; assay type: cell-based
Summary of the method: (§2)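 Ki ratios from radioligand competition binding. Rat A1 used brain cortical membranes and rat A2A used brain striatal membranes. Human A1 and A2A used membranes of CHO cells expressing the receptors. A1 radioligand [³H]CCPA; A2A radioligand [³H]MSX-2. Potent compounds were tested at 6–7 concentrations spanning 3 orders of magnitude.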

Mus musculus [3] = assay: Anticonvulsant activity in F1 albino mouse assessed as protection against subcutaneous pentylenetetrazole-induced seizures at 100 mg/kg, ip after 0.5 hrs; assay type: functional, organism-based; set-up: dose 100 mg/kg; summary of the method: as §1
Adenosine receptor A2a [4] = biological target: Adenosine receptor A2a (Rattus norvegicus, UniProt P30543); assay: Displacement of [3H]MSX-2 from adenosine A2A receptor in rat brain striatal membrane; assay type: cell membranes
Mus musculus [5] = assay: Anticonvulsant activity in F1 albino mouse assessed as protection against maximal electroshock-induced seizures at 300 mg/kg, ip after 0.5 hrs; assay type: functional, organism-based; set-up: dose 300 mg/kg; summary of the method: as §1
Mus musculus [6] = assay: Anticonvulsant activity in F1 albino mouse assessed as protection against maximal electroshock-induced seizures at 300 mg/kg, ip after 1 hr; assay type: functional, organism-based; set-up: dose 300 mg/kg; summary of the method: as §1
Adenosine receptor A2b = biological target: T1, Adenosine receptor A2b (Homo sapiens, UniProt P29275); assay: Displacement of [3H]PSB-603 from human recombinant adenosine A2B receptor expressed in CHO cells; assay type: cell-based
T1 sequence (P29275 whole entry): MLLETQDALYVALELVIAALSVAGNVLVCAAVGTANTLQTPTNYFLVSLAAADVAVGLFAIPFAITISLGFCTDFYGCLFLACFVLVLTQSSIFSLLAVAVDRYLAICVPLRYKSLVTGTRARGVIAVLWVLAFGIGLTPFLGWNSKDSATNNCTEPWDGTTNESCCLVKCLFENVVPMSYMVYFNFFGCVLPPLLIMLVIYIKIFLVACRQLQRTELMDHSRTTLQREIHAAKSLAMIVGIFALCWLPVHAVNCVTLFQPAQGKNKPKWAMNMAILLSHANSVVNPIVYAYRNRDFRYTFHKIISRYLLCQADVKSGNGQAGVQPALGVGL
Summary of the method: (§3)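 CHO cell membranes expressing the human receptor. Radioligands: A1 [3H]CCPA; A2B [3H]ZM241385 or [3H]PSB-603; A3 [3H]PSB-11. […] Potent compounds run at 6–7 concentrations spanning 3 orders of magnitude; Ki ± SEM.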

Rattus norvegicus = species: Rattus norvegicus; assay: Selectivity ratio of Ki for adenosine A1 receptor in rat brain cortical membrane to Ki for adenosine A2A receptor in rat brain striatal membrane; assay type: cell membranes; summary of the method: as §2
Mus musculus [7] = assay: Neurotoxicity in F1 albino mouse assessed as minimal motor impairment at 300 mg/kg, ip after 0.25 hrs by rotorod test; assay type: toxicity, organism-based; set-up: dose 300 mg/kg, route intraperitoneal; conditions: in vivo; summary of the method: as §1
[8] = biological target: T2, Adenosine receptor A2b (Homo sapiens) (UniProt P29275); assay: Displacement of [3H]PSB-603 from human recombinant adenosine A2B receptor expressed in CHO cells at 10 uM; assay type: cell-based; summary of the method: as §3
T2 sequence (whole entry): T1 sequence (P29275 whole entry)

Adenosine receptor A1 [9] = biological target: T3, Adenosine receptor A1 (Rattus norvegicus, UniProt P25099); assay: Displacement of [3H]CCPA from adenosine A1 receptor in rat brain cortical membrane; assay type: cell membranes
T3 sequence (P25099 whole entry): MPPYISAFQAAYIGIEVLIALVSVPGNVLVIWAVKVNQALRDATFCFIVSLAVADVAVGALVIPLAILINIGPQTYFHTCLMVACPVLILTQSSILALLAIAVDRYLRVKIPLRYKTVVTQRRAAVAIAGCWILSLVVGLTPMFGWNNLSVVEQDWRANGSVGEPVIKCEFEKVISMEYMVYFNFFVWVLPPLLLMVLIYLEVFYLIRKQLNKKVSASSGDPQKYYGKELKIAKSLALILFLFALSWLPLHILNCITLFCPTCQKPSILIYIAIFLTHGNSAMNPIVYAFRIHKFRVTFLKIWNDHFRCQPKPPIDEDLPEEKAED

Mus musculus [10] = assay: Anticonvulsant activity in F1 albino mouse assessed as protection against subcutaneous pentylenetetrazole-induced seizures at 300 mg/kg, ip after 1 hr; assay type: functional, organism-based; set-up: dose 300 mg/kg; summary of the method: as §1
[11] = biological target: T4, Adenosine receptor A3 (Homo sapiens) (UniProt P0DMS8); assay: Displacement of [3H]PSB-11 from human recombinant adenosine A3 receptor expressed in CHO cells at 10 uM; assay type: cell-based; summary of the method: as §3
T4 sequence (whole entry): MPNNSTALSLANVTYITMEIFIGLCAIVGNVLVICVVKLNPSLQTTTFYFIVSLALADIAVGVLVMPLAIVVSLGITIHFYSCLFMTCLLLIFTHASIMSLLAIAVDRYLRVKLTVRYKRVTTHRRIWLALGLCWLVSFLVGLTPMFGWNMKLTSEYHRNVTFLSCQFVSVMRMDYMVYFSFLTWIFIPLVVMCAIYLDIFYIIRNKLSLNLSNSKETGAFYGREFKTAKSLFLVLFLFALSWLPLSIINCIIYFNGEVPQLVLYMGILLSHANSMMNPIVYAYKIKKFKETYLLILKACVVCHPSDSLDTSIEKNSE

Mus musculus [12] = assay: Anticonvulsant activity in F1 albino mouse assessed as protection against subcutaneous pentylenetetrazole-induced seizures at 300 mg/kg, ip after 4 hrs; assay type: functional, organism-based; set-up: dose 300 mg/kg; summary of the method: as §1
Mus musculus [13] = assay: Anticonvulsant activity in F1 albino mouse assessed as protection against subcutaneous pentylenetetrazole-induced seizures at 300 mg/kg, ip after 0.25 hrs; assay type: functional, organism-based; set-up: dose 300 mg/kg; summary of the method: as §1
Mus musculus [14] = assay: Anticonvulsant activity in F1 albino mouse assessed as protection against maximal electroshock-induced seizures at 300 mg/kg, ip after 0.25 hrs; assay type: functional, organism-based; set-up: dose 300 mg/kg; summary of the method: as §1
Mus musculus [15] = assay: Anticonvulsant activity in F1 albino mouse assessed as protection against maximal electroshock-induced seizures at 300 mg/kg, ip after 4 hrs; assay type: functional, organism-based; set-up: dose 300 mg/kg; summary of the method: as §1
Mus musculus [16] = assay: Neurotoxicity in F1 albino mouse assessed as minimal motor impairment at 300 mg/kg, ip after 1 hr by rotorod test; assay type: toxicity, organism-based; set-up: dose 300 mg/kg, route intraperitoneal; conditions: in vivo; summary of the method: as §1
CHO [17] = assay: Selectivity ratio of Ki for adenosine A1 receptor in rat brain cortical membrane to Ki for human recombinant adenosine A1 receptor expressed in CHO cells; assay type: cell-based; summary of the method: as §2
Adenosine receptor A1 [18] = biological target: T5, Adenosine receptor A1 (Homo sapiens, UniProt P30542); assay: Displacement of [3H]CCPA from human recombinant adenosine A1 receptor expressed in CHO cells; assay type: cell-based
T5 sequence (P30542 whole entry): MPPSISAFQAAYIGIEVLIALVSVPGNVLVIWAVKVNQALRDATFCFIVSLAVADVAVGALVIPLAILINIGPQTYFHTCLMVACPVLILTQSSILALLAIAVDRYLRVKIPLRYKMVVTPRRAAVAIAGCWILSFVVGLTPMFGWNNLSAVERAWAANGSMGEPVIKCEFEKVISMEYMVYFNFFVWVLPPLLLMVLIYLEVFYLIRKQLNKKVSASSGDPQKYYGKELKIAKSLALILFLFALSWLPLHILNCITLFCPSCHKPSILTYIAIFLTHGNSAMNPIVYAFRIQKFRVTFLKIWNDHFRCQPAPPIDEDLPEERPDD

Adenosine receptor A2a [19] = biological target: T6, Adenosine receptor A2a (Homo sapiens, UniProt P29274); assay: Displacement of [3H]MSX-2 from human recombinant adenosine A2A receptor expressed in CHO cells; assay type: cell-based
Adenosine receptor A3 = biological target: T7, Adenosine receptor A3 (Homo sapiens, UniProt P0DMS8); assay: Displacement of [3H]PSB-11 from human recombinant adenosine A3 receptor expressed in CHO cells; assay type: cell-based
T7 sequence (P0DMS8 whole entry): T4 sequence (whole entry)

Mus musculus [20] = assay: Neurotoxicity in F1 albino mouse assessed as minimal motor impairment at 300 mg/kg, ip after 4 hrs by rotorod test; assay type: toxicity, organism-based; set-up: dose 300 mg/kg, route intraperitoneal; conditions: in vivo; summary of the method: as §1
[21] = biological target: T2, Adenosine receptor A2b (Homo sapiens); conditions: CHO, 10 uM
[22] = biological target: T8, Adenosine receptor A1 (Rattus norvegicus) (UniProt P25099); conditions: Brain, 10 uM
T8 sequence (whole entry): T3 sequence (P25099 whole entry)

Mus musculus [23] = assay: Anticonvulsant activity in F1 albino mouse assessed as protection against subcutaneous pentylenetetrazole-induced seizures at 300 mg/kg, ip after 0.5 hrs; assay type: functional, organism-based; set-up: dose 300 mg/kg; summary of the method: as §1
Mus musculus [24] = assay: Neurotoxicity in F1 albino mouse assessed as minimal motor impairment at 100 mg/kg, ip after 0.5 hrs by rotorod test; assay type: toxicity, organism-based; set-up: dose 100 mg/kg, route intraperitoneal; conditions: in vivo; summary of the method: as §1
[25] = biological target: T9, Adenosine receptor A1 (Homo sapiens) (UniProt P30542); assay: Displacement of [3H]CCPA from human recombinant adenosine A1 receptor expressed in CHO cells at 10 uM; assay type: cell-based; summary of the method: as §3
T9 sequence (whole entry): T5 sequence (P30542 whole entry)

[26] = biological target: T8, Adenosine receptor A1 (Rattus norvegicus); assay: Displacement of [3H]CCPA from adenosine A1 receptor in rat brain cortical membrane at 25 uM; assay type: cell membranes
Adenosine receptor A2a [27] = biological target: T6, Adenosine receptor A2a; conditions: CHO, 10 uM
[28] = biological target: Adenosine receptor A2a (Rattus norvegicus) (UniProt P30543); conditions: Brain, Membrane, 25 uM
Sequence of Adenosine receptor A2a (Rattus norvegicus) (P30543 whole entry): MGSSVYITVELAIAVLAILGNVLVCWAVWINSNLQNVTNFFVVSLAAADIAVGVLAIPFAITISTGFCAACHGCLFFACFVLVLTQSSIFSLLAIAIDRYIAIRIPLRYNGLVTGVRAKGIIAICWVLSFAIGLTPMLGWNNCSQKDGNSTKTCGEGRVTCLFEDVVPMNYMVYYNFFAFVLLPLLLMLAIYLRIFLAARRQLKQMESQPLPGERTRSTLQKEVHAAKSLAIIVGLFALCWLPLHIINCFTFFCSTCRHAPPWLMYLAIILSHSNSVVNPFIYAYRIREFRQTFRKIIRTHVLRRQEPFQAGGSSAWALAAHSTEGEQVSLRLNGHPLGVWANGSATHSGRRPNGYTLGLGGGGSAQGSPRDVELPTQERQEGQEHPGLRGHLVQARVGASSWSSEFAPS

Sequence of Adenosine receptor A2a (Rattus norvegicus, UniProt P30543) (P30543 whole entry): as above
T6 sequence (P29274 whole entry): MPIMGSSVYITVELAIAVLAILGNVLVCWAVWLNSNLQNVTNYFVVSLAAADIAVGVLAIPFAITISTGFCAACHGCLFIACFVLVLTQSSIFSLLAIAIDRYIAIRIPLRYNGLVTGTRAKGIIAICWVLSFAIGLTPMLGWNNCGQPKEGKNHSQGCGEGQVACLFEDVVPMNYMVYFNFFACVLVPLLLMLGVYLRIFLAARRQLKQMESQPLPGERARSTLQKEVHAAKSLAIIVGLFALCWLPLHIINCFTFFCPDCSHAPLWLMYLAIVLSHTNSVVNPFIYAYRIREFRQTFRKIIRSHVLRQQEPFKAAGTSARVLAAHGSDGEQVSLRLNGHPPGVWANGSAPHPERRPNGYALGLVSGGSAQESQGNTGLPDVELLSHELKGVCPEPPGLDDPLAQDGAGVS

| SMILES | Activity (Mus musculus [1]) | Ki (Adenosine receptor A2a [4]) [µM] | Activity (Mus musculus [5]) | Activity (Mus musculus [6]) | Ki (Adenosine receptor A2b) [µM] | Ratio Ki (Rattus norvegicus) | Activity (Mus musculus [7]) | inhibition [8] [%] | Ki (Adenosine receptor A1 [9]) [µM] | Activity (Mus musculus [10]) | inhibition [11] [%] | Activity (Mus musculus [12]) | Activity (Mus musculus [13]) | Activity (Mus musculus [14]) | Activity (Mus musculus [15]) | Activity (Mus musculus [16]) | Ki (Adenosine receptor A1 [18]) [µM] | Ki (Adenosine receptor A2a [19]) [µM] | Ki (Adenosine receptor A3) [µM] | Activity (Mus musculus [20]) | also measured |
| --- | --- | --- | --- | --- | --- | --- | --- | --- | --- | --- | --- | --- | --- | --- | --- | --- | --- | --- | --- | --- | --- |
| Cn1c(=O)c2c(nc3n2CCCN3CCC2=CCCCC2)n(C)c1=O | Non-toxic | 0.5 | inactive | inactive | > 10 | 44 | Non-toxic | 6 | 14.7 | inactive | 23 | inactive | inactive | inactive | inactive | Non-toxic | 6.9 | 0.933 | > 10 | Non-toxic | Ratio Ki (CHO [2]): 2; Activity (Mus musculus [3]): inactive; Ratio Ki (CHO [17]): 2 |
| CCn1c(=O)c2c(nc(/C=C/c3ccc(OC)c(OC)c3)n2C)n(CC)c1=O [ISTRADEFYLLINE] |  |  |  |  |  |  |  |  |  |  |  |  |  |  |  |  | 2.07 |  | 4.47 |  | inhibition [21]: 47% |
| Cn1c(=O)c2c(nc3n2CCN3C2CCCCC2)n(C)c1=O |  | 2.58 | inactive | inactive | > 10 | > 4 | Non-toxic | 11 | > 10 | inactive | 12 | inactive | inactive | inactive | inactive | Non-toxic | > 10 | 1.61 | > 10 | Non-toxic | inhibition [22]: 27%; Activity (Mus musculus [23]): Active; Activity (Mus musculus [24]): Non-toxic; inhibition [25]: 41% |
| Cn1c(=O)c2c(nc3n2CCCN3C23CC4CC(CC(C4)C2)C3)n(C)c1=O | Non-toxic | > 10 | inactive | inactive | > 10 | 1 | Non-toxic | 0 | > 10 | inactive |  | inactive | inactive | inactive | inactive | Non-toxic | > 10 | > 10 | 1.29 | Non-toxic | Activity (Mus musculus [23]): inactive; inhibition [26]: 7%; inhibition (Adenosine receptor A2a [27]): 0%; inhibition [25]: 15%; inhibition [28]: 13% |
